ChEMBL document CHEMBL1275352, “Selection of evodiamine as a novel topoisomerase I inhibitor by structure-based virtual screening and hit optimization of evodiamine derivatives as antitumor agents” (J Med Chem, 2010)
Calls of active or inactive are those of the source. The rule behind the calls is not given here.

How the values were obtained:
A549 = test: Cytotoxicity against human A549 cells after 3 days by MTT assay; assay type: functional, cell-based
LoVo = test: Cytotoxicity against human LoVo cells after 3 days by MTT assay; assay type: functional, cell-based
MDA-MB-435 = test: Cytotoxicity against human MDA-MB-435 cells after 3 days by MTT assay; assay type: functional, cell-based
HCT-116 = test: Cytotoxicity against human HCT116 cells after 3 days by MTT assay; assay type: functional, cell-based; settings: HCT-116, 72 h
[1] = target: T1, DNA topoisomerase 1 (Homo sapiens) (UniProt P11387); test: Inhibition of DNA topoisomerase 1-mediated supercoiled Escherichia coli pBR322 DNA relaxation at 1 to 50 uM by UV transilluminator analysis
T1 sequence (whole entry): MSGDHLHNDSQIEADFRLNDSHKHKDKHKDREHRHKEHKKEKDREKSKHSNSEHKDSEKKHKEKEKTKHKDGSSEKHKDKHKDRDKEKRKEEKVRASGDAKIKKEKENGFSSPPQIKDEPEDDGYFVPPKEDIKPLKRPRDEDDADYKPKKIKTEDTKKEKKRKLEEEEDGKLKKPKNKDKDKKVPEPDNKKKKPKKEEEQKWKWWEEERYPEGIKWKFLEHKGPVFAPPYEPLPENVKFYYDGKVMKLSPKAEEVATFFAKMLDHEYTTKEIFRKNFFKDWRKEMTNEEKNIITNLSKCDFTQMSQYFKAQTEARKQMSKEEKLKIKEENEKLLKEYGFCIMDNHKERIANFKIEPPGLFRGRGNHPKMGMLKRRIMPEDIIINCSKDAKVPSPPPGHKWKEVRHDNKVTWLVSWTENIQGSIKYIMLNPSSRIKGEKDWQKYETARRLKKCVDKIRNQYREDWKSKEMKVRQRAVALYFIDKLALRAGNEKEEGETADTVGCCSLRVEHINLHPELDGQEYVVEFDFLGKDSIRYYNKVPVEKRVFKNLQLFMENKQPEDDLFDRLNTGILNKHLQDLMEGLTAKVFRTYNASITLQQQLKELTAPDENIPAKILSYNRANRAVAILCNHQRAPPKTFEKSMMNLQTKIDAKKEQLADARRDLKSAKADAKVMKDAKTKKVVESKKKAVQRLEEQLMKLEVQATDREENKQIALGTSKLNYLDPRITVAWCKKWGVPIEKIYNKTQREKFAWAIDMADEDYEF
How it was run: (§1)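 Purified topoisomerase I was incubated with supercoiled DNA, and inhibition of relaxation by the enzyme was scored. Compounds were tested at concentrations ranging from 1 to 500 μM; an initial screen was run at 500 μM and active compounds were retested at lower concentrations.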

[2] = target: T1, DNA topoisomerase 1 (Homo sapiens); test: Inhibition of DNA topoisomerase 1-mediated supercoiled Escherichia coli pBR322 DNA relaxation at 100 uM by UV transilluminator analysis; settings: 500 uM; in the assay text read “500 uM” for “100 uM”; how it was run: as §1
[3] = target: T1, DNA topoisomerase 1 (Homo sapiens); test: Inhibition of DNA topoisomerase 1-mediated supercoiled Escherichia coli pBR322 DNA relaxation at 10 uM by UV transilluminator analysis; how it was run: as §1
[4] = target: T1, DNA topoisomerase 1 (Homo sapiens); test: Inhibition of DNA topoisomerase 1-mediated supercoiled Escherichia coli pBR322 DNA relaxation by UV transilluminator analysis; how it was run: as §1
[5] = Homo sapiens, A549, 72 h, read-out: IC50
[6] = Homo sapiens, LoVo, 72 h, read-out: IC50
[7] = Homo sapiens, MDA-MB-435, 72 h, read-out: IC50

| SMILES | IC50 (A549; a549) | IC50 (LoVo; lovo) | IC50 (MDA-MB-435; mda-mb-435) | IC50 (A549; [5]) | IC50 (LoVo; [6]) | IC50 (MDA-MB-435; [7]) | other results |
| --- | --- | --- | --- | --- | --- | --- | --- |
| CCn1c2c(c3ccccc31)CCN1C(=O)c3ccccc3N(C)C21 (stereo not drawn) | Not Active | Not Active | Not Active |  |  |  |  |
| CN1c2ccccc2C(=O)N2CCc3c(n(Cc4ccccc4Cl)c4ccccc34)C21 (stereo not drawn) |  |  |  | 29 µM | 74 µM | 42 µM |  |
| CC1CCc2c(sc3nc4c5ccccc5c(-c5ccccc5)nn4c(=O)c23)C1 (stereo not drawn) | Not Active | Not Active | Not Active |  |  |  |  |
| C=CCN1C(=O)/C(=C2\S/C(=N\c3ccccc3)N(c3ccccc3)C2=O)c2ccccc21 | Not Active | Not Active | Not Active |  |  |  |  |
| CN1c2ccccc2C(=O)N2CCc3c(n(C(=O)c4ccccc4Cl)c4ccccc34)C21 (stereo not drawn) |  |  |  | 14 µM |  | 0.18 µM | IC50 (HCT-116): 4.7 µM |
| CCOC(=O)n1c2c(c3ccccc31)CCN1C(=O)c3ccccc3N(C)C21 (stereo not drawn) |  |  |  | 130 µM | 95 µM | 9.4 µM |  |
| CC(C)n1c2c(c3ccccc31)CCN1C(=O)c3ccccc3N(C)C21 (stereo not drawn) | Not Active | Not Active | Not Active |  |  |  |  |
| Cc1cc2nc3s/c(=C4\C(=O)N(CC(=O)O)c5ccccc54)c(=O)n3c2cc1C | Not Active |  |  |  | 240 µM | 170 µM | inhibition [1]: Active; inhibition [2]: Active |
| CN1c2ccccc2C(=O)N2CCc3c(n(C(=O)c4ccccc4)c4ccccc34)C21 (stereo not drawn) |  |  |  | 10 µM | 15 µM | 0.047 µM |  |
| CCCCCN1C(=O)/C(=c2\sc3nc4ccccc4n3c2=O)c2ccccc21 | Not Active | Not Active | Not Active |  |  |  |  |
| CCOC(=O)C1=C(C)N=c2s/c(=C3\C(=O)N(CC)c4ccccc43)c(=O)n2C1/C=C/c1ccccc1 (stereo not drawn) | Not Active | Not Active | Not Active |  |  |  |  |
| Cc1cccc2c1nc1c3ccc4c5c(ccc(c(=O)n21)c53)C(=O)NC4=O | Not Active | Not Active | Not Active |  |  |  |  |
| CN1c2ccccc2C(=O)N2CCc3c(n(Cc4cccc(Cl)c4)c4ccccc34)C21 (stereo not drawn) | Not Active | Not Active | Not Active |  |  |  |  |
| CN1c2ccccc2C(=O)N2CCc3c(n(CC(=O)O)c4ccccc34)C21 (stereo not drawn) |  |  |  | 72 µM | 130 µM | 13 µM |  |
| Nc1ccccc1Sc1ccc2c(=O)n3c4ccccc4nc3c3cccc1c23 | Not Active | Not Active | Not Active |  |  |  | inhibition [2]: Active |
| COc1ccc(Cn2c3c(c4ccccc42)CCN2C(=O)c4ccccc4N(C)C32)cc1 (stereo not drawn) | Not Active | Not Active | Not Active |  |  |  |  |
| CN1c2ccccc2C(=O)N2CCc3c(n(C(=O)c4cccc(Cl)c4)c4ccccc34)C21 (stereo not drawn) |  |  |  | 2.9 µM |  | 0.051 µM | IC50 (HCT-116): 3.3 µM |
| CN1c2ccccc2C(=O)N2CCc3c(n(Cc4ccccc4)c4ccccc34)C21 (stereo not drawn) |  |  |  | 55 µM | 67 µM | 110 µM |  |
| c1ccc2c(OCc3nc4c5c6c(sc5ncn4n3)CCCCC6)cccc2c1 | Not Active | Not Active | Not Active |  |  |  |  |
| CN1c2ccccc2C(=O)N2CCc3c(n(CC#N)c4ccccc34)C21 (stereo not drawn) |  | Not Active |  | 220 µM |  | 200 µM |  |
| O=C(NCCO)c1ccc2nc3c4ccccc4c4ccccc4c3nc2c1 | Not Active | Not Active | Not Active |  |  |  |  |
| Cc1ccc(-c2csc3nc4c5ccccc5c(Cl)nn4c(=O)c23)cc1C | Not Active |  | Not Active |  | 190 µM |  | inhibition [2]: Active |
| COc1ccc(C(=O)n2c3c(c4ccccc42)CCN2C(=O)c4ccccc4N(C)C32)cc1 (stereo not drawn) |  |  | Not Active | 74 µM |  |  | IC50 (HCT-116): 45 µM |

| SMILES | IC50 (A549; a549) | IC50 (LoVo; lovo) | IC50 (MDA-MB-435; mda-mb-435) | IC50 (A549; [5]) | IC50 (LoVo; [6]) | IC50 (MDA-MB-435; [7]) | other results |
| --- | --- | --- | --- | --- | --- | --- | --- |
| CCOC(=O)Cn1c2c(c3ccccc31)CCN1C(=O)c3ccccc3N(C)C21 (stereo not drawn) | Not Active | Not Active |  |  |  | 150 µM |  |
| CN1c2ccccc2C(=O)N2CCc3c(n(Cc4ccc(Cl)cc4Cl)c4ccccc34)C21 (stereo not drawn) | Not Active | Not Active | Not Active |  |  |  |  |
| CN1c2ccccc2C(=O)N2CCc3c(n(C(=O)c4ccc(Cl)cc4Cl)c4ccccc34)C21 (stereo not drawn) |  |  |  | 5.3 µM |  | 0.39 µM | IC50 (HCT-116): 3.8 µM |
| Cn1c(=O)n(C)c2cc3c(cc21)nc1c2cccc4c(Br)ccc(c(=O)n31)c42 | Not Active | Not Active | Not Active |  |  |  |  |
| COCCOC(=O)c1sc2nc3c4ccccc4c(-c4ccc(C)c(C)c4)nn3c(=O)c2c1C | Not Active |  | Not Active |  | 45 µM |  |  |
| O=S(=O)(c1ccccc1)c1cc2c(O)c3c(ccc4cccnc43)c(O)c2c2ncccc12 |  | Not Active | Not Active | 120 µM |  |  |  |
| CN1c2ccccc2C(=O)N2CCc3c(n(C(=O)c4ccc([N+](=O)[O-])cc4)c4ccccc34)C21 (stereo not drawn) |  |  |  | 2.8 µM |  | 0.55 µM | IC50 (HCT-116): 4.1 µM |
| CN1c2ccccc2C(=O)N2CCc3c(n(C(=O)c4ccc(Cl)cc4)c4ccccc34)C21 (stereo not drawn) |  |  |  | 0.86 µM |  | 0.049 µM | inhibition [2]: Active; IC50 (HCT-116): 2.6 µM |
| COc1ccc(-c2nc3c4c(-c5ccccc5)c(-c5ccccc5)oc4ncn3n2)cc1OC | Not Active |  | Not Active |  | 75 µM |  |  |
| CCCOc1ccc(-c2nc3s/c(=C4\C(=O)N(CC(=O)O)c5ccccc54)c(=O)n3n2)cc1 | Not Active | Not Active | Not Active |  |  |  | inhibition [3]: Active; inhibition [2]: Active; inhibition [4]: Dose-dependent effect |
| CCc1c2c(nc3ccc(OC(=O)N4CCC(N5CCCCC5)CC4)cc13)-c1cc3c(c(=O)n1C2)COC(=O)[C@]3(O)CC [IRINOTECAN] |  |  |  | 6.4 µM | 8.8 µM | 17 µM |  |
| Cc1ccc(C(=O)n2c3c(c4ccccc42)CCN2C(=O)c4ccccc4N(C)C32)cc1 (stereo not drawn) |  |  |  | 3 µM |  | 0.038 µM | IC50 (HCT-116): 4.3 µM |
| CN1c2ccccc2C(=O)N2CCc3c(n(C(=O)c4ccccc4F)c4ccccc34)C21 (stereo not drawn) |  |  | Not Active | 35 µM |  |  | IC50 (HCT-116): 89 µM |
| CN1c2ccccc2C(=O)N2CCc3c(n(C(=O)c4ccc(F)cc4)c4ccccc34)C21 (stereo not drawn) |  |  |  | 4.3 µM |  | 0.13 µM | IC50 (HCT-116): 5.1 µM |
| CCCn1c2c(c3ccccc31)CCN1C(=O)c3ccccc3N(C)C21 (stereo not drawn) | Not Active | Not Active | Not Active |  |  |  |  |
| CC[C@@]1(O)C(=O)OCc2c1cc1n(c2=O)Cc2cc3ccccc3nc2-1 [CAMPTOTHECIN] |  |  |  | 0.057 µM | 3.1 µM | 0.71 µM |  |
| CCCNC(=O)Cn1c2ccccc2[n+]2nc3c(cc12)-c1cccc2cccc-3c12 |  |  |  | 37 µM | 26 µM | 77 µM | inhibition [1]: Active; inhibition [2]: Active |
| CCCCCCn1c2c(c3ccccc31)CCN1C(=O)c3ccccc3N(C)C21 (stereo not drawn) |  |  |  | 120 µM | 59 µM | 110 µM |  |
| CCOC(=O)C1=C(C)N=c2s/c(=C3\C(=O)N(CC)c4ccccc43)c(=O)n2C1c1ccccc1 (stereo not drawn) | Not Active | Not Active | Not Active |  |  |  |  |
| Cc1ccccc1C(=O)n1c2c(c3ccccc31)CCN1C(=O)c3ccccc3N(C)C21 (stereo not drawn) |  |  |  | 4.2 µM |  | 0.15 µM | IC50 (HCT-116): 3.9 µM |
| COC(=O)c1cc(OCc2cccc(C(F)(F)F)c2)c2c(c1)Oc1nc3ccccc3nc1O2 | Not Active | Not Active | Not Active |  |  |  |  |
| c1ccc(Cn2c(-c3ccccc3)c(-c3ccccc3)c3c2ncn2nc(-c4cccnc4)nc32)cc1 | Not Active |  | Not Active |  | 180 µM |  |  |
| O=c1c2ccccc2nc2c3ccccc3c(Sc3nnc4ccccn34)nn12 | Not Active | Not Active | Not Active |  |  |  |  |
